CYP2C19 activ = activators of human cytochrome P450 2C19. P33261. recombinant CYP2C19, luciferin-H EGE luminescence; active compounds read high; 0 = fully inhibited enzyme, 1 = untreated enzyme. activation factor at 5 µM. 96,000 tested, under 10 active. AID 1025;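 active = activation factor of at least 2 at 5 µM in the primary screen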;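 note: 0 = wells with 2.5 mM tranylcypromine and 1 = vehicle-only wells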
E coli WT exp = growth inhibitors of E. coli BW25113 wild type; growth inhibition, % at 100 µM; 98,000 tested, 0.15% active; OD600 absorbance;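 active = growth inhibition above about 50% at one test dose, limit read from the data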;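 note: growth measured after 20 h incubation at 37 °C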
CYP2C19 inhib = human CYP2C19 inhibition; P33261; CYP2C19 Supersomes, luciferin-H EGE luminescence, 30 min; inhibition, % at 5 µM; 96,000 tested, 21% active; AID 778;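 active = CYP2C19 inhibition above a set limit at 5 µM in the primary screen, cut at about 50% in these data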;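 note: plate controls were negative control wells for no effect and 2.5 mM tranylcypromine positive control for full effect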
CYP2C9 inhib = inhibitors of human CYP2C9; P11712; CYP2C9 Supersomes, luciferin-H conversion, luminescence; inhibition, % at 5 µM; 96,000 tested, 20% active; AID 777;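 active = blocking of liver enzyme CYP2C9 beyond about 50% at 5 µM, limit read from the data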
Target sequence (P11712 whole entry, looked up): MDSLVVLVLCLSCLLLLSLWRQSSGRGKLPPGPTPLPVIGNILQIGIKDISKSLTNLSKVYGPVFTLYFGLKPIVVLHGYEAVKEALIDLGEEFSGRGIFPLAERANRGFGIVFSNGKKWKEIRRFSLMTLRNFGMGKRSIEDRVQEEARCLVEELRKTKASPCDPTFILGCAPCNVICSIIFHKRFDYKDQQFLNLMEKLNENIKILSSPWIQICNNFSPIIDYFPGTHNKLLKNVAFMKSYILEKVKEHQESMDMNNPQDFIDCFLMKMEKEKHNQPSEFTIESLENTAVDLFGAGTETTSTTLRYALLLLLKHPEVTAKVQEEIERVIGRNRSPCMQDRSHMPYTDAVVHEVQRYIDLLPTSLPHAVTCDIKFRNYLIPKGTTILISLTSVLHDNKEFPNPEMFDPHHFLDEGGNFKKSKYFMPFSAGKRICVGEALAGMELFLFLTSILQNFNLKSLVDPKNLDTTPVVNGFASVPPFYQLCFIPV
Ecoli tolC = growth inhibitors of E. coli BW25113 tolC mutant; 65,000 tested, 2.2% active; OD615; AID 573; growth inhibition, % at 10 µM (by protocol);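 active = growth inhibition at or above a cutoff equal to the mean over every tested compound plus 3 SD, cut at about 60% in these data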;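 note: growth measured after 20 h incubation at 37 °C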
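Doses: one dose of 10 µM final / Material: E. coli BW25113 ΔtolC::kan, tolC deletion mutant strain / Buffer or medium: LB with kanamycin 50 µg/mL / Evaluation: percent growth inhibition / Detection: optical density read at 615 nm / Incubation: 37 °C, 20 h exposure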
CYP2C9 activ = activators of human CYP2C9; P11712; recombinant CYP2C9, luciferin-H conversion, luminescence; active compounds read high; factor 1 = untreated enzyme, 0 = blocked; activation factor at 5 µM; 96,000 tested, 1.4% active; AID 1024;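 active = activation factor of 2 or more for CYP2C9 at a 5 µM dose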;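 note: 0 = sulfaphenazole-blocked wells and 1 = vehicle-only wells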
* hit, by the source's call; . = no result given. Sampled rows, rich in hits. Any-hit rate of the full collection: about 29%.

SMILES	CYP2C19 activ	E coli WT exp	CYP2C19 inhib	CYP2C9 inhib	Ecoli tolC	CYP2C9 activ
CCCc1cc(=O)[nH]c(SCC(=O)N(CC)Cc2ccccc2)n1	0.9	2	12	22	15	0.8
Cc1cccc(C)c1NC(=O)c1ccc(-n2cncn2)nc1	0.1	2	93*	66*	.	0.3
Cc1ccc(N(CN2CCCC2=O)C(=O)c2ccc(OC(C)C)cc2)cc1	0.7	-12	34	13	6	0.9
CC1CN(C(=O)CSc2nnc(-c3ccc(Cl)cc3)n2C)CC(C)O1 (stereo unspecified)	1.1	-5	-8	-2	-13	1
COc1ccc(-c2cn3c(C)c(C(=O)NCc4ccc5c(c4)OCO5)sc3n2)cc1	.	.	.	.	-2	.
O=C(NCCCn1ccnc1)c1ccc(Cl)c(S(=O)(=O)N2CCOCC2)c1	0.6	2	36	97*	-6	0
CCN(CC(=O)NC(C)C)Cc1nc2sc3c(c2c(=O)[nH]1)CCC3	0.6	-1	44	37	.	0.6
COc1ccc(C)cc1S(=O)(=O)NC1CCCCC1C (stereo unspecified)	0.1	8	85*	89*	15	0.1
Cc1cc(C)nc(Nc2n[nH]c(-c3ccccc3Br)n2)n1	0.8	1	18	74*	10	0.3
CCOC(=O)C1C(=O)NC(N2CCc3ccccc32)=NC1c1ccccc1 (stereo unspecified)	0.9	10	8	-10	-7	1.1
CC(C)(C)C(=O)Nc1ccc(Oc2ccc3c(c2)C(=O)N(c2ccc(O)cc2)C3=O)cc1	0.7	-9	32	33	.	0.7
CCn1cc(C(=O)NCc2ccc(Cl)cc2)c(=O)c2cc(S(=O)(=O)N3CCOCC3)ccc21	1.2	6	-17	42	4	0.6
CCCCC(NC(=O)c1ccccc1)C(=O)OCC(=O)N1c2ccccc2Sc2ccccc21 (stereo unspecified)	0.6	-18	44	94*	.	0.1
COc1ccc(-n2c(SCC(N)=O)nc3nc4c(cc3c2=O)COC(C)(C)C4)cc1	1	3	-5	8	.	0.9
COc1ccccc1N1CCN(CCOc2c(OC)cccc2OC)CC1	0.9	5	15	-118	14	2.2*
COc1ccc(C2CC(c3ccccc3)n3nc(NC(=O)c4cccs4)nc3N2)cc1 (stereo unspecified)	0.8	-2	18	53*	65*	0.5
CC(=O)N1CCN(c2ccc(NCc3ccc(C)s3)cc2)CC1	0.8	1	22	33	4	0.7
O=C(c1ccc(Cl)cc1)c1cnc(-c2ccc(Cl)cc2)s1	0.4	-6	64*	-6	.	1.1
COc1c(S(=O)(=O)N2CCCC2)ccc(Cl)c1Cl	0.1	-2	88*	-140	-1	2.4*
Cc1ccc(CSc2nnc(-c3ccc4c(c3)OCO4)o2)cc1	0.9	-10	13	15	.	0.8
Cc1ccc2nc(Cc3ccc(N)cc3)[nH]c2c1	0.2	10	82*	10	.	0.9
CN(Cc1ccccc1)S(=O)(=O)c1cccs1	0	10	98*	29	.	0.7
COc1ccc(/C=C/C(=O)NC(=S)NCCc2ccc(OC)c(OC)c2)cc1	0.5	-16	45	30	.	0.7
CC(=O)c1cc2c(=O)c3ccccc3oc2nc1C	.	.	.	.	7	.
COc1ccc(CCNC(=O)c2n[nH]c(=O)c3ccccc23)cc1	1	-3	-2	5	.	1
SMILES	CYP2C19 activ	E coli WT exp	CYP2C19 inhib	CYP2C9 inhib	Ecoli tolC	CYP2C9 activ
Nn1c(SCc2nc3ccccn3c2Br)nnc1-c1cccnc1	0.9	-3	9	-153	-12	2.5*
COc1cc(NC(=O)C2CC(c3cccc(OC)c3OC)=NO2)cc(OC)c1OC (stereo unspecified)	0.4	2	61*	-37	11	1.4
O=C(CSc1n[nH]c(-c2ccc(Cl)cc2Cl)n1)Nc1ccccn1	0.7	-5	30	72*	.	0.3
Cc1ccc(-c2onc3ccc(C4(C)OCCO4)cc23)cc1	0.4	-6	60*	54*	.	0.5
Cc1ccnc(NC(=O)CCC(=O)N(CC(=O)NC2CCCCC2)CC2CCCO2)c1 (stereo unspecified)	0.9	-7	9	31	-30	0.7
COc1ccc(OC)c(NS(=O)(=O)Cc2ccccc2)c1	0.1	-4	94*	-36	13	1.4
O=C(Nc1ccccc1)N1CCN(c2cccc(C(F)(F)F)c2)CC1	0.4	5	58*	-100	.	2*
Cn1c(=O)c2c(SC3CCCC3)nc(C3CC3)nc2n(C)c1=O	1	-1	-3	8	-4	0.9
CCOC(=O)N1CCN(C(=O)CCSCCc2ccncc2)CC1	0.4	5	63*	32	-26	0.7
COC(=O)c1cc(Br)c(=O)n(-c2cccc(F)c2)c1	0.5	-1	52*	0	.	1
Cc1ccc(C)c(NC(=O)CSc2nnc(CCCCCNC(=O)OC(C)(C)C)o2)c1	0.6	0	39	40	31	0.6
CCOc1ccc(N(CC(=O)NCc2ccco2)S(C)(=O)=O)cc1	1	-1	4	20	-19	0.8
COc1cccc(CN2CCN(S(=O)(=O)c3ccc(Br)cc3)CC2)c1	0.1	-3	86*	61*	.	0.4
CC(C)(C)SCCNC(=O)CN1C(=O)c2ccccc2S1(=O)=O	1	4	4	14	-2	0.9
Cc1ccc(CNC(=O)CS(=O)(=O)CC(=O)O)cc1	0.9	-2	7	6	.	0.9
CC(=O)NCCn1c(SCc2cc(F)ccc2F)nc2ccccc2c1=O	0.2	-4	76*	99*	.	0
COC(=O)CCCCCCCCC(=O)Nc1nc2ccccc2s1	0.4	-1	63*	82*	.	0.2
CCCN(CCC)CCNc1c(N2CCN(C(=O)OCC)CC2)c(=O)c1=O	1.1	2	-12	-13	-14	1.1
CCN(CC)C(=O)/C(=C\c1ccc2c(c1)OCO2)NC(=O)c1ccc(Br)cc1	0.8	-8	20	40	.	0.6
Cc1ccc(S(=O)(=O)N2CCN(C(=O)N(C)C)CC2)cc1C	0.4	-5	56*	-68	9	1.7
O=C(CSCC(=O)Nc1nccs1)Nc1ccccc1	0.8	3	24	19	2	0.8
CCOC(=O)C1CCCN(C(=O)CC(C)c2ccccc2)C1 (stereo unspecified)	0.2	0	79*	84*	6	0.2
Clc1ccccc1-c1nn2c(-c3ccncc3)nnc2s1	0.2	3	78*	74*	9	0.3
O=C(c1cccs1)N(Cc1ccco1)Cc1cc2ccccc2[nH]c1=O	0.3	4	75*	67*	26	0.3

Screens deposited in PubChem BioAssay by several laboratories.
